PubChem BioAssay AID2375 (NMMLSC, 2010)
Results filed as inconclusive are left out. Blank lines part the entries; values can stand above or below the compound they belong to. Calls of active or inactive are those of the source.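 Rule for the calls: active = compounds that lower growth-factor-driven active Cdc42 or Rac1 at 10 micromolar by more than 15 percent; inactive = the rest, inconclusive results apart.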

How the values were obtained:
[1] = tested on: Cdc42; experiment: cellular Cdc42/Rac1 GTP-loading by G-LISA – cell lysate, ELISA, panel, Ras-related GTPase inhibitor project, profiling panel (AID 2375); settings: NIH 3T3 cells, EGF-stimulated, PAK G-LISA active GTPase, stronger effect = lower value
How it was run: (§1)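 Repeats: duplicates over several trials. Test system: 3T3 lysates on PAK-coated wells. Input: equal cellular protein per well from snap-frozen lysates. Signal: colorimetric ELISA with PAK capture of active GTPase. Benchmarks: EGF-stimulated and unstimulated lysates, GTPase standard. Dosing: two compound concentrations, 1 µM and 10 µM. Probe or stimulus: EGF 10 ng/ml, with or without.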

[2] = tested on: Rac1; experiment: as above; settings: NIH 3T3 cells, EGF-stimulated, PAK G-LISA active GTPase, stronger effect = lower value
How it was run: as §1

- normalized active GTPase ([1]; active GTPase, at 1 µM): 0.87
Compound: COc1ccc(C2CC(c3ccccc3)=NN2c2ccc(S(N)(=O)=O)cc2)cc1OC (centres undefined)
- normalized active GTPase ([1]; at 10 µM): 0.856 (inactive)

- normalized active GTPase ([2]; active GTPase, at 1 µM): 0.5
- normalized active GTPase ([1]; active GTPase, at 1 µM): 1.12
Compound: NS(=O)(=O)c1ccc(N2N=C(c3ccccc3)CC2c2ccc(Br)cc2)cc1 (centres undefined)
- normalized active GTPase ([2]; at 10 µM): 0.47
- normalized active GTPase ([1]; at 10 µM): 0.895 (inactive)

- normalized active GTPase ([2]; active GTPase, at 1 µM): 0.724
- normalized active GTPase ([1]; active GTPase, at 1 µM): 0.923
Compound: COc1ccc(C2CC(c3ccccc3)=NN2c2ccc(S(N)(=O)=O)cc2)cc1 (centres undefined)
- normalized active GTPase ([2]; at 10 µM): 0.612
- normalized active GTPase ([1]; at 10 µM): 0.626

- normalized active GTPase ([2]; active GTPase, at 1 µM): 1.09
- normalized active GTPase ([1]; active GTPase, at 1 µM): 0.979
Compound: Cc1cccc(C2CC(c3ccccc3)=NN2c2ccc(S(N)(=O)=O)cc2)c1 (centres undefined)
- normalized active GTPase ([2]; at 10 µM): 0.932 (inactive)
- normalized active GTPase ([1]; at 10 µM): 0.726

Second part, the compound before the results:

Compound: COc1ccc(C2CC(c3cccc(OC)c3)=NN2c2ccc(S(N)(=O)=O)cc2)cc1 (centres undefined)
- normalized active GTPase ([1]; active GTPase, at 1 µM): 0.442
- normalized active GTPase ([1]; at 10 µM): 1.25 (inactive)

Compound: NS(=O)(=O)c1ccc(N2N=C(c3ccccc3)CC2c2cccc(Br)c2)cc1 (centres undefined)
- normalized active GTPase ([2]; active GTPase, at 1 µM): 0.556
- normalized active GTPase ([2]; at 10 µM): 0.691
- normalized active GTPase ([1]; active GTPase, at 1 µM): 0.764
- normalized active GTPase ([1]; at 10 µM): 1.4 (inactive)

Compound: Cc1ccc(C2CC(c3ccccc3)=NN2c2ccc(S(N)(=O)=O)cc2)cc1 (centres undefined)
- normalized active GTPase ([2]; active GTPase, at 1 µM): 0.782
- normalized active GTPase ([2]; at 10 µM): 0.941 (inactive)
- normalized active GTPase ([1]; active GTPase, at 1 µM): 0.994
- normalized active GTPase ([1]; at 10 µM): 0.667
